Experimental data of several laboratories.
Compare with care: the assays were run in different laboratories.
Target: Calcium/calmodulin-dependent protein kinase type 1D (CAMK1D, Homo sapiens, UniProt Q8IU85)

For `Nc1nc(Nc2ccc(S(N)(=O)=O)cc2)nn1C(=O)c1c(F)cccc1F`, the remaining signal was 97.7% (cell-free assay; 0.5 µM).
`O=C(NC[C@@H]1[C@H]2CN(C(=O)OCc3cc(C(F)(F)F)cc(C(F)(F)F)c3)C[C@@H]12)c1ccc2[nH]nnc2c1` gave a remaining binding of 100% (cell-free assay; competition with immobilised ligand; 1 µM).
`CCN(CC)c1ccc(C2=NNC(=O)CC2C)cc1[N+](=O)[O-]` (stereo not shown) gave a remaining activity of 105% (enzyme activity; inhibitor; 10 µM).
`Cc1cnc(NC2CCOCC2)nc1-n1cnc(C(=O)NC(CN)c2cc(F)cc(Cl)c2)c1` (stereo not shown) gave a remaining activity of 84% (enzyme activity; inhibitor; radiometric; 1 µM).
`c1ccc(CNc2nc(N3CCOc4ccccc43)nc3c2CCCC3)cc1` gave an inhibition of -2.2% (target engagement in cells; inhibitor; chemoproteomics; 20 mM).
The ΔTm of `CC1(C)NC(=O)c2[nH]c3c(Cl)c(Cl)ccc3c2C1C#N` (stereo not shown) is reported as -0.6 °C (thermal stability; DSF; 10 µM).
For `Nc1ncnc2occ(-c3ccc(NC(=O)Nc4cc(C(F)(F)F)ccc4F)cc3)c12`, the remaining signal was 2.8% (cell-free assay; inhibitor; 20 µM).
For `O=C1Nc2ccc(Cl)cc2C1=Cc1cc(Cl)c(O)c(Cl)c1`, the remaining signal was 104% (cell-free assay; 0.5 µM).
`CO[C@@H](C)c1c(Nc2ccc([C@@H](N(C)C(=O)C3CCS(=O)(=O)CC3)C(F)(F)F)cc2)cnc2cc(Cl)nn12` gave a remaining binding of 100% (cell-free assay; competition with immobilised ligand; 1 µM).
For `COc1cc2ncnc(Nc3ccc(Oc4ccccc4)c(C)c3C)c2cc1OC`, the inhibition was 1% (enzyme activity; inhibitor; 1 µM).
`Cc1ccc(NC(=O)c2ccc(C)c(C(F)(F)F)c2)cc1C#Cc1nn(C2CCC(O)CC2)c2ncnc(N)c12` (stereo not shown) has a remaining signal of 92% (cell-free assay; 10 µM).
The remaining signal of `COc1cc2ncnc(Nc3ccc(F)c(Cl)c3)c2cc1OCCCN1CCOCC1` is reported as 88.6% (cell-free assay; 0.5 µM).
`CC(C)(C)c1nc(-c2cccc(NS(=O)(=O)c3c(F)cccc3F)c2F)c(-c2ccnc(N)n2)s1` has a remaining activity of 116% (enzyme activity; inhibitor; radiometric; 1 µM).
The remaining binding of `CNCc1ccccc1-c1csc([C@@H](C)Nc2nc(C)nc3cc(OC)c(OC)cc23)c1` is reported as 100% (cell-free assay; competition with immobilised ligand; 1 µM).
For `Cc1ccc(Nc2nccc(N(C)c3ccc4c(C)n(C)nc4c3)n2)cc1S(N)(=O)=O`, the inhibition was 18% (enzyme activity; inhibitor; 0.3 µM).
`Cn1c2c(Cl)c(Cl)ccc2c2cc[nH]c(=O)c21` gave a ΔTm of 1 °C (thermal stability; DSF; 10 µM).
The inhibition of `CNC(=O)c1cc(Oc2ccc(NC(=O)Nc3ccc(Cl)c(C(F)(F)F)c3)cc2)ccn1` is reported as 22% (enzyme activity; inhibitor; 10 µM).
`CCS(=O)(=O)c1cc2cc(C[C@@](O)(CC(C)(C)c3ccc(F)cc3C(N)=O)C(F)(F)F)[nH]c2cn1` has a remaining binding of 89% (cell-free assay; competition with immobilised ligand; 1 µM).
The remaining activity of `COc1cc(Cl)c(C(=O)N[C@@H](CN[C@H]2CC[C@@H](N)CC2)Cc2ccc(C#N)cc2)cc1-c1ccc(CN[C@H](C)c2ccc(C)cc2)o1` is reported as 88% (enzyme activity; inhibitor; 1 µM).
The activity vs control of `O=C1c2ccccc2-c2n[nH]c3cccc1c23` is reported as 91.9% (enzyme activity; inhibitor; 0.5 µM).
The remaining binding of `C[C@H](c1ccnc(Nc2nc3ccc(-c4cc(N(C)C)ncn4)cc3[nH]2)c1)N1CCN(C(=O)CC(F)(F)F)CC1` is reported as 95% (cell-free assay; competition with immobilised ligand; 0.1 µM).
`CN(CCCC(F)(F)F)c1nccc(-c2cnn3ncccc23)n1` has a remaining binding of 86% (binding; 1 µM).
`Cc1c(C(=O)O)cc(-c2ccc(C3CCNCC3)cc2)c2ccc(-c3ccc(C(F)(F)F)cc3)cc12` gave a remaining binding of 100% (cell-free assay; competition with immobilised ligand; 1 µM).
For `Cn1c2c(c3ccc(Cl)c(Cl)c31)C(C#N)C(C)(C)NC2=O` (stereo not shown), the ΔTm was -0.6 °C (thermal stability; DSF; 10 µM).
The remaining binding of `O=C(NCc1ncc(C(F)(F)F)cc1Cl)c1ccc2c(c1)C1(CCS(=O)(=O)CC1)[C@@H](C1CC1)N2S(=O)(=O)c1ccc(F)cc1` is reported as 99% (cell-free assay; competition with immobilised ligand; 1 µM).
For `Cn1c2c(c3ccc(Cl)c(Cl)c31)C(C#N)C1(CCNCC1)NC2=O` (racemic), the ΔTm was 1.2 °C (thermal stability; DSF; 10 µM).
For `Cc1cc(NC(=O)c2cccc3cc(-c4cccc5[nH]nc(N)c45)ccc23)ccc1F`, the activity vs control was 102% (enzyme activity; inhibitor; 0.1 µM).
The inhibition of `COc1cccc2c(NCc3ccccc3)nc(-n3c(N)nc4ccccc43)nc12` is reported as 0% (target engagement in cells; inhibitor; chemoproteomics; 20 mM).
`CCC1(CC)NC(=O)c2c(c3ccc(Cl)c(Cl)c3n2C)C1C#N` (stereo not shown) has a ΔTm of -0.2 °C (thermal stability; DSF; 10 µM).
`O=C1CCc2cc(Nc3cc(OC4CCOCC4)c([N+](=O)[O-])cc3Cl)ccc2N1` gave a remaining binding of 100% (cell-free assay; competition with immobilised ligand; 1 µM).
`Cc1sc(C(=O)NC2COC2)cc1-n1cc(NC(=O)Nc2c(F)cccc2Cl)cn1` gave a remaining activity of 105% (enzyme activity; inhibitor; 10 µM).
